Test results published in ChEMBL document CHEMBL3407471, “Development of potent inhibitors of pyocyanin production in Pseudomonas aeruginosa” (J Med Chem, 2015).
Activity calls are given as the source filed them.

Key:
[1] = test system: Pseudomonas aeruginosa; assay: Antimicrobial activity against wild-type Pseudomonas aeruginosa PA14; assay type: functional
[2] = test system: Pseudomonas aeruginosa; assay: Inhibition of quorum sensing activity in wild-type Pseudomonas aeruginosa PA14 assessed as inhibition of pyocyanin production at 100 uM by spectrophotometry relative to control; assay type: functional
Method in brief: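 Wild-type P. aeruginosa PA14 cultures exposed to compound at 100 μM. Pyocyanin read as absorbance at 695 nm. Efficacy scaled so that wild-type pyocyanin level = 0% and absorbance equal to background medium = 100%.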

[3] = test system: Pseudomonas aeruginosa; assay: Inhibition of quorum sensing activity in wild-type Pseudomonas aeruginosa PA14 assessed as inhibition of pyocyanin production by spectrophotometry relative to control; assay type: functional
Method in brief: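 Pyocyanin produced by wild-type PA14, read by absorbance at 695 nm, across a range of compound levels. IC50 derived from the dose–response.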

[4] = test system: Escherichia coli; assay: Agonist activity at LasR in Escherichia coli at 100 uM
[5] = test system: Escherichia coli; assay: Antagonist activity at RhlR in Escherichia coli assessed as reduction of AHL-induced GFP production at 100 uM
[6] = test system: Escherichia coli; assay: Antagonist activity at LasR in Escherichia coli assessed as reduction of AHL-induced GFP production at 100 uM
[7] = test system: Escherichia coli; assay: Agonist activity at RhlR in Escherichia coli at 100 uM
[8] = Effect on pyocyanin oxidation state in cell free culture fluid up to 17 hrs by spectrophotometry; assay type: ADME
Method in brief: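 Cell-free culture fluids already containing pyocyanin incubated with compound, to test for a change in pyocyanin oxidation state independent of its production.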

CCCCCCCCCC(=O)CC(=O)Nc1ccnc(F)c1
Activity [1]: inactive
Efficacy [2]: -8.5%

O=C(CCCCCOc1cccc(F)c1)Nc1ccnc(C(F)(F)F)c1
IC50 [3]: 6.3 µM
Activity [4]: inactive
Activity [5]: inactive
Activity [6]: inactive
Activity [1]: inactive
Activity [7]: inactive
Efficacy [2]: 103%

CCCCCCCCCCCC(=O)Nc1ccnc(F)c1
IC50 [3]: 4.4 µM
Activity [4]: inactive
Activity [5]: inactive
Activity [6]: inactive
Activity [1]: inactive
Activity [7]: inactive
Efficacy [2]: 70%

Cc1cccc(OCCCCCC(=O)Nc2ccnc(C(F)(F)F)c2)c1
Activity [1]: inactive
Efficacy [2]: 81%

O=C(CCCCCOc1ccccc1Br)Nc1ccnc(C(F)(F)F)c1
Activity [1]: inactive
Efficacy [2]: 94%

Cc1cc(NC(=O)CCCCCOc2cccc(Br)c2)ccn1
Activity [1]: inactive
Efficacy [2]: 80%

COc1cc(NC(=O)CCCCCCCOc2cccc(Br)c2)ccn1
Activity [1]: inactive
Efficacy [2]: 60%

COc1cc(NC(=O)CCCCCOc2cccc(Br)c2)nc(OC)n1
Activity [1]: inactive
Efficacy [2]: 15%

O=C(CCCCCOc1ccc(F)cc1F)Nc1ccnc(C(F)(F)F)c1
Activity [1]: inactive
Efficacy [2]: 49%

CCCCCCCCCC(=O)CC(=O)Nc1cccnc1
Activity [1]: inactive
Efficacy [2]: 10%

CCCCCCCCCCCC(=O)Nc1ccccn1
Activity [1]: inactive
Efficacy [2]: 55%

CCCCCCCCCCCC(=O)OCc1ccncc1
Activity [1]: inactive
Efficacy [2]: -15%

O=C(CCCCCOc1ccccc1O)Nc1ccnc(C(F)(F)F)c1
Activity [1]: inactive
Efficacy [2]: 95%

CCCCCCCCCCCC(=O)Nc1cnccn1
Activity [1]: inactive
Efficacy [2]: -38%

CCCCCCCCCCCCNC(=O)c1c[nH]c2ccccc12
Activity [1]: inactive
Efficacy [2]: 4.4%

CCCCCCCCCCCC(=O)Nc1ccncc1
Activity [1]: inactive
Efficacy [2]: 28%

COc1cc(NC(=O)CCCOc2cccc(Br)c2)ccn1
Activity [1]: inactive
Efficacy [2]: 20%

CCCCCCCCCCCC(=O)Nc1c(F)c(F)nc(F)c1F
Activity [1]: inactive
Efficacy [2]: -12%

CCCCCCCCCCCC(=O)Nc1cccnc1
Activity [1]: inactive
Efficacy [2]: 34%

O=C(CCCCOc1cccc(Br)c1)Nc1ccnc(C(F)(F)F)c1
Activity [1]: inactive
Efficacy [2]: 95%

CCCCCCCCCC(=O)CC(=O)Nc1cnccn1
Activity [1]: inactive
Efficacy [2]: 21%

O=C(CCCCCCc1cccc(F)c1)Nc1ccnc(C(F)(F)F)c1
Activity [1]: inactive
Efficacy [2]: 96%

O=C(CCCCCOc1c(F)cccc1F)Nc1ccnc(C(F)(F)F)c1
Activity [1]: inactive
Efficacy [2]: 66%

CCCCCCCCCCCCNC(=O)Cc1c[nH]c2ccccc12
Activity [1]: inactive
Efficacy [2]: 0.6%

CCCCCCCCCCCC(=O)Nc1ccncc1C(F)(F)F
Activity [1]: inactive
Efficacy [2]: -17%

O=C(CCCCCOc1cccc(O)c1)Nc1ccnc(C(F)(F)F)c1
Activity [1]: inactive
Efficacy [2]: 70%

O=C(CCCCCOc1c(F)c(F)c(F)c(F)c1F)Nc1ccnc(C(F)(F)F)c1
Activity [1]: inactive
Efficacy [2]: 21%

CCCCCCCCCCCC(=O)Nc1ccnc(Br)c1
Activity [1]: inactive
Efficacy [2]: 34%

CCCCCCCCCCCC(=O)Nc1ccnc(C)c1
Activity [1]: inactive
Efficacy [2]: -19%

O=C(CCCCCOc1cccc(Br)c1)Nc1ccncc1C(F)(F)F
Activity [1]: inactive
Efficacy [2]: 15%

COc1cc(NC(=O)CCCCCCOc2cccc(Br)c2)ccn1
Activity [1]: inactive
Efficacy [2]: 75%

CCCCCCCCCCCCNC(=O)c1ccncc1
Activity [1]: inactive
Efficacy [2]: 13%

O=C(CCCCCOc1cccc(Br)c1)Nc1ccnc(Cl)c1
Activity [1]: inactive
Efficacy [2]: 89%

CCCCCCCCCCCC(=O)N1CCN(c2ccncc2)CC1
Activity [1]: inactive
Efficacy [2]: -42%

O=C(CCCCCSc1cccc(F)c1)Nc1ccnc(C(F)(F)F)c1
Activity [1]: inactive
Efficacy [2]: 94%

CCCCCCCCCCCC(=O)Nc1cc(C)nc2ccccc12
Activity [1]: inactive
Efficacy [2]: -24%

O=C(CCCCCOc1cccc(Br)c1)Nc1ccncc1
Activity [1]: inactive
Efficacy [2]: 53%

CCCCCCCCCCCC(=O)NCc1ccncc1
Activity [1]: inactive
Efficacy [2]: 7.7%

CCCCCCCCCC(=O)CC(=O)Nc1ccc2c(c1)c1ccccc1n2CC
Activity [1]: inactive
Efficacy [2]: 9.3%

O=C(CCCCC#Cc1cccc(F)c1)Nc1ccnc(C(F)(F)F)c1
Activity [1]: inactive
Efficacy [2]: 97%

O=C(CCCCCOc1ccc(F)cc1)Nc1ccnc(C(F)(F)F)c1
Activity [1]: inactive
Efficacy [2]: 54%

O=C(CCCOc1cccc(Br)c1)Nc1ccnc(C(F)(F)F)c1
Activity [1]: inactive
Efficacy [2]: 43%

CCCCCCCCCCCC(=O)Nc1ccc2c(c1)c1ccccc1n2CC
Activity [1]: inactive
Efficacy [2]: -1%

O=C(CCCOc1cccc(Br)c1)Nc1ccnc(F)c1
Activity [1]: inactive
Efficacy [2]: 32%

O=C(CCCCCOc1cccc([N+](=O)[O-])c1)Nc1ccnc(C(F)(F)F)c1
Activity [1]: inactive
Efficacy [2]: 39%

CCCCCCCCCCCC(=O)Nc1ccc2oc3c(c2c1)CCCC3
Activity [1]: inactive
Efficacy [2]: 6.1%

O=C(CCCOc1cccc(Br)c1)Nc1ccncc1
Activity [1]: inactive
Efficacy [2]: 21%

CCCCCCCCCCCCCCCCOC(=O)C1COc2ccccc21 (stereo not given)
Activity [1]: inactive
Efficacy [2]: 1.5%

CCCCCCCCCCCC(=O)Nc1ccncn1
Activity [1]: inactive
Efficacy [2]: 55%

O=C(CCCCCOc1cccc(Cl)c1)Nc1ccnc(C(F)(F)F)c1
Activity [1]: inactive
Efficacy [2]: 101%

COc1nccc(NC(=O)CCCCCOc2cccc(Br)c2)n1
Activity [1]: inactive
Efficacy [2]: 16%

CCCCCCCCCC(=O)CC(=O)Nc1ncccn1
Activity [1]: inactive
Efficacy [2]: -0.51%

O=C(CCCCCOc1cccc(Br)c1)Nc1cccc(C(F)(F)F)c1
Activity [1]: inactive
Efficacy [2]: 62%

CCCCCCCCCC(=O)CC(=O)Nc1ccccn1
Activity [1]: inactive
Efficacy [2]: 44%

CCCCCCCCCC(=O)CC(=O)Nc1ccncn1
Activity [1]: inactive
Efficacy [2]: 64%

O=C(CCCCCOc1cccc(I)c1)Nc1ccnc(C(F)(F)F)c1
Activity [1]: inactive
Efficacy [2]: 95%

CCCCCCCCCCCC(=O)O/N=C1\COc2ccccc21
Activity [1]: inactive
Efficacy [2]: 12%

O=C(CCCCCOc1ccccc1F)Nc1ccnc(C(F)(F)F)c1
Activity [1]: inactive
Efficacy [2]: 78%

O=C(CCCCCOc1cccc(Br)c1)Nc1ccncn1
Activity [1]: inactive
Efficacy [2]: 27%

N#Cc1cccc(OCCCCCC(=O)Nc2ccnc(C(F)(F)F)c2)c1
Activity [1]: inactive
Efficacy [2]: 0.48%

CCCCCCCCCCCCNC(=O)c1cc2ccccc2n1C
Activity [1]: inactive
Efficacy [2]: -9.2%

O=C(CCCCCCOc1cccc(Br)c1)Nc1ccnc(C(F)(F)F)c1
Activity [1]: inactive
Efficacy [2]: 23%

COc1cc(NC(=O)CCCCCOc2cccc(Br)c2)ccn1
Activity [1]: inactive
Efficacy [2]: 73%

CCCCCCCCCCCC(=O)Nc1ccnc(OC)c1
Activity [1]: inactive
Efficacy [2]: -5.1%

COc1cc(NC(=O)CC(=O)CCCOc2cccc(Br)c2)ccn1
Activity [1]: inactive
Efficacy [2]: 40%

CCCCCCCCCCCC(=O)Nc1ncccn1
Activity [1]: inactive
Efficacy [2]: 23%

O=C(CCCCCNc1cccc(F)c1)Nc1ccnc(C(F)(F)F)c1
Activity [1]: inactive
Efficacy [2]: 100%

O=C(CCCCCOc1cccc(Br)c1)Nc1cc(C(F)(F)F)cc(C(F)(F)F)c1
Activity [1]: inactive
Efficacy [2]: 44%

O=C(CCCCCOc1cccc(C(F)(F)F)c1)Nc1ccnc(C(F)(F)F)c1
Activity [1]: inactive
Efficacy [2]: 59%

O=C(CCCCCOc1cccc(Br)c1)Nc1ccnc(F)c1
Activity [1]: inactive
Efficacy [2]: 31%

O=C(CCCCCOc1ccc(Br)cc1)Nc1ccnc(C(F)(F)F)c1
Activity [1]: inactive
Efficacy [2]: 88%

CCCCCCCCCC(=O)CC(=O)Nc1ccnc(OC)c1
Activity [1]: inactive
Efficacy [2]: 24%

CCCCCCCCCCCC(=O)Nc1ccnc(C(F)(F)F)c1
Activity [1]: inactive
Efficacy [2]: 27%

CCCCCCCCCC(=O)CC(=O)Nc1ccncc1
IC50 [3]: 0.16 µM
Activity [4]: inactive
Activity [5]: inactive
Activity [6]: inactive
Activity [1]: inactive
Activity [7]: inactive
Stability [8]: Stable
Efficacy [2]: 63%

CCCCCCCCCCCC(=O)Nc1ccc2[nH]ccc2c1
Activity [1]: inactive
Efficacy [2]: -11%

COc1cc(NC(=O)CCCCOc2cccc(Br)c2)ccn1
Activity [1]: inactive
Efficacy [2]: 81%

COc1cc(NC(=O)CCCCCOc2cccc(Br)c2)ncn1
Activity [1]: inactive
Efficacy [2]: 41%
